An excerpt weighted towards active compounds, which were near 1.8% of everything screened.
NPY1 pot ag = NPY-Y1 receptor potentiators or agonists, primary screen, cell-based; Neuropeptide Y receptor type 1 (Homo sapiens), P25929; NPY-Y1 expressing cells, potentiator/agonist activation; activation, % at 3.6 µM; hit rate 0.37% among 220,000; AID 1304, 2008; in the data active means activation above about 33%, passing the limit was not always enough;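 further: cells stimulated with NPY at EC10 then isoproterenol at EC100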
Target sequence (P25929 whole entry, looked up): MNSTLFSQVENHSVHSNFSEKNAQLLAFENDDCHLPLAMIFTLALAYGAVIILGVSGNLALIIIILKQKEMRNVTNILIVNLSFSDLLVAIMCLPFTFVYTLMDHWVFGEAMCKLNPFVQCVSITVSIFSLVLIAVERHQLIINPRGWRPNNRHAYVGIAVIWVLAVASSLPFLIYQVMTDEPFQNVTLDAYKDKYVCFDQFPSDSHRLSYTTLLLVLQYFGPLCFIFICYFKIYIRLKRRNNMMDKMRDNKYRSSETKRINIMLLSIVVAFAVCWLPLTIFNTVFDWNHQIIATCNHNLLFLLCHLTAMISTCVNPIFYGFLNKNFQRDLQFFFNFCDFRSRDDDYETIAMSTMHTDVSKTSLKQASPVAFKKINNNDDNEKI
NPY Y2 blocker = NPY-Y2 receptor antagonists, primary screen, cell-based. Neuropeptide Y receptor type 2 (Homo sapiens), P49146. NPY-Y2 expressing cells, antagonist mode. inhibition, % at 2.7 µM. hit rate 0.99% among 140,000. AID 793, 2007; in the data active means inhibition above about 17%
NPY-Y1 antag = NPY-Y1 receptor antagonists, primary screen, cell-based; Neuropeptide Y receptor type 1 (Homo sapiens), P25929; inhibition, % at 3.6 µM; AID 1040, 2008; hit rate 1% among 200,000; HEK293-CNG Y1 cells, membrane potential fluorescence; NPY at EC95, then isoproterenol;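 active means inhibition above the campaign mean inhibition of all tested compounds plus 3 SD, cut at about 20% in these data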
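System: HEK293 cells with Y1 receptor plus CNG channel / Probe or stimulus: NPY 25 nM then isoproterenol 1 µM plus Ro 20-1724 25 µM / Compound: one concentration, 3.6 µM, in 0.4% DMSO / Schedule: compound incubation 1 h at room temperature, readout 45 min post-stimulation / Measured by: membrane potential fluorescence / Read-out: % inhibition of NPY effect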
NPY2 pot ag = NPY-Y2 potentiators or agonists, primary screen, cell-based; Neuropeptide Y receptor type 2 (Homo sapiens), P49146; cells expressing NPY-Y2, potentiator/agonist read-out; activation, % at 3.6 µM; hit rate 0.45% among 220,000; AID 1359, 2008; in the data active means activation above about 27%;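 further: cells stimulated with NPY near EC25 plus isoproterenol at EC100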
NPY-Y1 antag ct = NPY-Y1 receptor antagonists, selectivity check, counter-screen for NPY-Y2 antagonist project, cell-based; shares compounds with NPY Y2 blocker; cell-based NPY-Y1 antagonism counterscreen; inhibition, % at 3.6 µM; hit rate 19% among 710; AID 1256, 2008; in the data active means inhibition above about 20%;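 further: cells challenged with NPY then isoproterenol with cAMP sensed through a CNG channel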
NPY2 antag conf = NPY-Y2 receptor antagonists, retest of hits, confirmation, HEK293-CNG cells, membrane potential fluorescence, triplicate | shares compounds with NPY Y2 blocker | HEK293 NPY-Y2 CNG channel | inhibition, % at 2.8 µM | hit rate 32% among 710;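 active means mean inhibition of triplicate wells above the hit cutoff set in the primary screen, cut at about 17% in these data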
A number is an active result; - = inactive; . = no result shown.

SMILES | NPY1 pot ag | NPY Y2 blocker | NPY-Y1 antag | NPY2 pot ag | others
CN(C)C(=O)C1C2NC(=S)N(c3ccc(Cl)cc3)C1(C)Oc1ccc(Cl)cc12 (stereo unspecified) | 92 | . | - | 89
CCOC(=O)CC(NC(=O)C1c2ccccc2Oc2ccccc21)c1ccccc1Cl (stereo unspecified) | - | 18 | - | - | NPY-Y1 antag ct=-;NPY2 antag conf=-
O=C(NC(Cc1ccccc1)c1nc2ccccc2[nH]1)c1ccc(Cl)c([N+](=O)[O-])c1 (stereo unspecified) | 47 | - | - | 40
c1ccc(OCCSc2nc3ccccc3o2)cc1 | - | - | - | -
COc1ccc(S(=O)(=O)Nc2ccc(Cl)cn2)c(C)c1C | 59 | - | - | 37
Cc1cccc(Nc2c3c(nc4ccccc24)CCC3)c1 | - | . | . | -
Cc1cccc[n+]1CCCCCCCCCC[n+]1ccccc1C | - | . | - | -
N#C/C(=C(/O)c1ccc(F)cc1)c1nc2ccccc2s1 | - | . | - | -
CCOc1ccc(NC(=O)NC2CCOC(C)(C)C2)cc1 (stereo unspecified) | - | - | - | -
CCN(CC)CCn1c(=N)n(CCOc2ccccc2)c2ccccc21 | - | 35 | 30 | -
COc1cc2c(cc1NC(C)=O)CCCC2 | - | - | - | -
Cc1c([N+](=O)[O-])c(C(=O)N2CCCC2)nn1C | - | - | - | -
Cc1ccc(CNc2nc(C)nc3sc4c(c23)CCC4)cc1 | - | 20 | - | - | NPY-Y1 antag ct=27;NPY2 antag conf=20
CCCCc1nnc(NC(=O)C(C)Sc2nc(C)cc(=O)[nH]2)s1 (stereo unspecified) | - | 20 | - | - | NPY-Y1 antag ct=-;NPY2 antag conf=-
CC(C)(C)n1nnnc1C(c1ccc(F)cc1)N(Cc1ccc(F)cc1)Cc1ccco1 (stereo unspecified) | - | 27 | 47 | -
COc1ccc(OCC(=O)N2CCN(c3cccc(C(F)(F)F)c3)CC2)cc1 | 72 | - | - | 100
CCCCn1c(=N)n(CCOc2ccc(C)cc2)c2ccccc21 | - | 20 | - | - | NPY-Y1 antag ct=-;NPY2 antag conf=-
COCCCn1c(SCc2nnc(-c3ccc(OC)c(OC)c3)o2)nc2ccccc2c1=O | - | - | - | -
Cc1nc(-c2ccccc2)sc1C(=O)CSc1ccccc1 | - | 24 | 21 | -
OCCOCCOc1cccc2[nH]ccc12 | - | . | - | -
N=c1c2c(-c3ccccc3)c(-c3ccccc3)n(Cc3ccccc3)c2ncn1CCCn1ccnc1 | - | 49 | 92 | -
O=C(O)CCCC(=O)Nc1nc(-c2ccc(F)cc2)cs1 | - | - | - | -
CCOC(=O)c1ccc(-c2ccc(/C=C(\C#N)C(=O)NCc3cccs3)o2)cc1 | - | 17 | - | -
O=C(Nc1nc(-c2ccccn2)cs1)c1cccc(-n2cnnn2)c1 | - | . | . | -
CCCCn1cnc2c(c(-c3ccccc3)c(-c3ccccc3)n2Cc2ccco2)c1=N | 52 | . | . | 52
SMILES | NPY1 pot ag | NPY Y2 blocker | NPY-Y1 antag | NPY2 pot ag | others
COc1ccc(C(=O)C(CN2CCCC2)c2ccccc2)cc1 (stereo unspecified) | - | - | - | -
CCn1c(=N)n(CC(=O)C23CC4CC(CC(C4)C2)C3)c2ccccc21 | - | 27 | - | - | NPY-Y1 antag ct=21;NPY2 antag conf=32
COc1cccc(CNC(=O)Nc2cccs2)c1 | - | - | - | -
COc1cc(/C=C/C(=O)OCC(=O)NCCc2ccccc2)cc(OC)c1OC | - | . | - | -
Cc1ccc(N(Cc2ccco2)C(=O)c2ccc(N3CCCCC3)c([N+](=O)[O-])c2)cc1 | - | - | - | -
c1ccc2c3c([nH]c2c1)-c1[nH]ncc1CC3 | - | - | - | -
O=C1CC(=C(c2ccccc2)c2ccccc2)C(=O)N1CCCN1CCN(c2cccc(Cl)c2)CC1 | 75 | - | - | 62
CC(C)(C)c1ccccc1OCCCCN1CCCC1 | - | - | - | -
COCc1c(C(=O)OC/C(O)=C(\C#N)c2nc3ccccc3[nH]2)oc2ccccc12 | - | . | 20 | -
C[C@@H](NC(=O)c1nc[nH]c1C(=O)N[C@@H](Cc1ccccc1)C(=O)OC(C)(C)C)c1ccccc1 | - | . | - | -
O=C(N/N=C/c1ccco1)c1ccc(OCc2ccccc2)cc1 | - | . | . | -
Cc1noc(C)c1CSc1nc2ccccc2c(=O)n1-c1ccc(Cl)cc1 | - | 32 | 28 | -
Cc1cc(C)c(C#N)c(SCc2nc3ccccc3[nH]2)n1 | - | - | - | -
CC1=C/C(=N\OS(=O)(=O)c2ccccc2)C(C)=CC1=O | 54 | - | - | 57
Cc1ccc2nc3c(c(Nc4ccc5c(c4)OCCO5)c2c1)CCC3 | - | 22 | - | - | NPY-Y1 antag ct=-;NPY2 antag conf=-
S=c1[nH]nc(-c2cccnc2)o1 | - | - | - | -
COc1cc2c(cc1NC(=O)c1cccnc1)CCCC2 | - | - | - | -
NS(=O)(=O)c1cccc(NC(=O)c2cc(-c3cccs3)nc3ccccc23)c1 | - | . | . | -
CCCCC(c1nnnn1C1CCCC1)N1CCN(C2CCCC2)CC1 (stereo unspecified) | - | 46 | 31 | -
CCOc1cc(S(=O)(=O)Nc2ccc(Cl)cn2)ccc1F | - | - | - | -
COc1ccc(NC(=O)COC(=O)c2c3c(nc4ccccc24)CCCC3)cc1 | - | 21 | - | - | NPY-Y1 antag ct=-;NPY2 antag conf=-
Cc1ccccc1C(=O)c1cccn1CC(=O)NCCN1CCN(c2cccc(C)c2C)CC1 | - | 21 | - | - | NPY-Y1 antag ct=-;NPY2 antag conf=25
O=C(N/N=C/c1ccco1)c1ccccc1OCc1ccc(Br)cc1 | - | 33 | - | - | NPY-Y1 antag ct=-;NPY2 antag conf=20
CCCc1[nH][nH]c(=O)c1C(c1cccc(Cl)c1)C(C#N)C#N (stereo unspecified) | - | 58 | 50 | -
CC(C)OC(=O)/C(=C/c1ccc2c(c1)c1ccccc1n2C)NC(=O)c1ccccc1 | - | 21 | - | - | NPY-Y1 antag ct=-;NPY2 antag conf=20
O=C(Nc1ccc(F)cc1)c1ccccc1 | - | - | - | -
O=C(COC(=O)c1c2c(nc3ccccc13)CCCCC2)NCc1ccc2c(c1)OCO2 | - | 25 | - | - | NPY-Y1 antag ct=23;NPY2 antag conf=-
